Active and inactive are the calls of the source. The rule behind the calls is not given here.

For data set [1], the system named is NRK-49F. Description: Inhibition of TGF-beta-induced collagen accumulation in rat NRK-49F cells incubated for 2 days by PSR staining based microscopic analysis. It counts as functional, cell-based. As to conditions: 48 h.
The nature of data set [2]: Cytotoxicity against rat NRK-49F cells assessed as cell survival rate at 10 uM incubated for 72 hrs by MTT assay. As to conditions: read-out: Activity. It counts as cell-based. Summed up:
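NRK-49F cells were seeded at 0.5×10^5 cells/ml, cultured overnight, then exposed to compound 10 µM for 72 h. MTT was added and incubated 4 h, formazan dissolved in DMSO and absorbance read. Survival = (treated − zero)/(blank − zero) A ×100%, done in triplicate.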

For data set [3], the system named is L929. Description: Antimigratory activity in mouse L929 cells assessed as inhibition of TGF-beta-induced cell migration at 10 uM incubated for 24 hrs by wound healing assay. It counts as functional, cell-based. Summed up:
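Mouse L929 fibroblasts (MEM, 10% FBS, 37 °C, 5% CO₂) were grown to confluence and scratched with a pipette tip to a 100 µm wound. They were then kept in serum-free medium with or without TGF-β 5 ng/ml and compound 10 µM for 24 h. Wounds were imaged by light microscopy at 0, 12 and 24 h.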

Data set [4] has as its system NRK-49F. As to the kind of experiment: Inhibition of TGF-beta-induced collagen accumulation in rat NRK-49F cells at 10 uM incubated for 2 days by PSR staining based microscopic analysis relative to control. Format: functional. Particulars: 48 h, time 2 day. The essentials: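 NRK-49F cells were grown 3 days in DMEM with 5% FBS, then 2 days in DMEM with 1% ITS. Next came 2 days with TGF-β 5 ng/ml plus or minus compound 10 µM. Cells were fixed in 4% paraformaldehyde and stained 4 h with 0.1% Picrosirius Red, then rinsed with acetic acid. Dye was eluted with 0.1 M NaOH and OD read at 540 nm. Inhibition = […] ×100%, in triplicate.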

What is called IC50 is the concentration that gives 50% inhibition. High values mean weaker potency in that assay, low ones greater potency in that assay. As usually defined, the inhibition is the relative decrease from the control value, in per cent. As to `O=C(CN1CCCC1)Nc1ccc(Sc2cc(=O)[nH]c3ccccc23)cc1`, the midpoint of inhibition in data set [1], the IC50, lay at 5.33 µM. Further, in data set [2], the viability at 72 h, 10 µM stood at 87%. Besides, in data set [3], the inhibition entry is “Active”. The same molecule gave an inhibition at 10 µM in data set [4] of 80.9%.

For the origin of these results see ChEMBL document CHEMBL4680254, “Design, synthesis and discovery of 2(1H)-quinolone derivatives for the treatment of pulmonary fibrosis through inhibition of TGF-β/smad dependent and independent pathway” (Eur J Med Chem, 2020).
